ChEMBL document CHEMBL1158960, “Constituents of leguminous plants, XIII. New triterpenoid saponins from Wistaria brachybotrys” (J Nat Prod, 1991)

Experiments:
Type in all cases: cell-based
[1] = system: Raji; assay: Inhibition of 12-O-tetradecanoylphorbol-13-acetate-induced EBV-early antigen activation in human Raji cells at 1000 molar ratio after 48 hrs relative to TPA; parameters: scale not given: the % may be the effect or the level left; conditions: human gammaherpesvirus 4
Procedure, shortened: (§1)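 EBV-EA activation induced in Raji cells by TPA (20 ng = 32 pmol); test triterpenoid dosed as mol ratio to TPA. Results expressed relative to positive control set at 100%, averages of three determinations ± SD.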

[2] = system: Raji; assay: Inhibition of 12-O-tetradecanoylphorbol-13-acetate-induced EBV-early antigen activation in human Raji cells at 500 molar ratio after 48 hrs relative to TPA; conditions: human gammaherpesvirus 4; procedure, shortened: as §1
[3] = system: Raji; assay: Inhibition of 12-O-tetradecanoylphorbol-13-acetate-induced EBV-early antigen activation in human Raji cells at 100 molar ratio after 48 hrs relative to TPA; parameters: scale not given: the % may be the effect or the level left; conditions: human gammaherpesvirus 4; procedure, shortened: as §1
[4] = system: Raji; assay: Inhibition of 12-O-tetradecanoylphorbol-13-acetate-induced EBV-early antigen activation in human Raji cells at 10 molar ratio after 48 hrs relative to TPA; parameters: scale not given: the % may be the effect or the level left; conditions: human gammaherpesvirus 4; procedure, shortened: as §1
[5] = Cytotoxicity against human Raji cells assessed as cell viability at 1000 molar ratio; conditions: read-out: Activity
Procedure, shortened: (§2)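 Raji cells exposed to TPA (20 ng = 32 pmol) together with test triterpenoid, dosed as mol ratio to TPA; viability of Raji cells recorded alongside EBV-EA assay, given as percentage.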

[6] = Cytotoxicity against human Raji cells assessed as cell viability at 500 molar ratio; conditions: read-out: Activity; procedure, shortened: as §2
[7] = Cytotoxicity against human Raji cells assessed as cell viability at 100 molar ratio; conditions: read-out: Activity; procedure, shortened: as §2
[8] = Cytotoxicity against human Raji cells assessed as cell viability at 10 molar ratio; conditions: read-out: Activity; procedure, shortened: as §2

Compound: COC(=O)[C@H]1O[C@@H](O[C@H]2CC[C@@]3(C)[C@@H](CC[C@]4(C)[C@@H]3CC=C3[C@@H]5CC(C)(C)CC(=O)[C@]5(C)CC[C@]34C)[C@@]2(C)CO)[C@H](O[C@@H]2O[C@H](CO)[C@H](O)[C@H](O)[C@H]2O[C@@H]2O[C@@H](C)[C@H](O)[C@@H](O)[C@H]2O)[C@@H](O)[C@@H]1O [DEHYDROSOYASAPONIN I]
- Activity [1]: 50.3%
- EBV-EA activation remaining (% of TPA control) [2]: 67.8%
- Activity [3]: 88.5%
- Activity [4]: 100%
- viability at 1000 molar ratio [5]: 60%
- viability at 500 molar ratio [6]: > 80%
- viability at 100 molar ratio [7]: > 80%
- viability at 10 molar ratio [8]: > 80%

Compound: CC1(C)CC(=O)[C@]2(C)CC[C@]3(C)C(=CC[C@@H]4[C@@]5(C)CC[C@H](O)[C@](C)(CO)[C@@H]5CC[C@]43C)[C@@H]2C1 [SOYASAPOGENOL E]
- Activity [1]: 0%
- EBV-EA activation remaining (% of TPA control) [2]: 0%
- Activity [3]: 43.9%
- Activity [4]: 89.5%
- viability at 1000 molar ratio [5]: > 80%
- viability at 500 molar ratio [6]: > 80%
- viability at 100 molar ratio [7]: > 80%
- viability at 10 molar ratio [8]: > 80%

Compound: COC(=O)[C@H]1O[C@@H](O[C@H]2CC[C@@]3(C)[C@@H](CC[C@]4(C)[C@@H]3CC=C3[C@@H]5CC(C)(C)CC(=O)[C@]5(C)CC[C@]34C)[C@@]2(C)CO)[C@H](O[C@@H]2OC[C@@H](O)[C@H](O)[C@H]2O[C@@H]2O[C@@H](C)[C@H](O)[C@@H](O)[C@H]2O)[C@@H](O)[C@@H]1O [WISTARIASAPONIN D]
- Activity [1]: 0%
- EBV-EA activation remaining (% of TPA control) [2]: 51%
- Activity [3]: 86.1%
- Activity [4]: 92.8%
- viability at 1000 molar ratio [5]: 10%
- viability at 500 molar ratio [6]: > 80%
- viability at 100 molar ratio [7]: > 80%
- viability at 10 molar ratio [8]: > 80%

Compound: COC(=O)[C@H]1O[C@@H](O[C@H]2CC[C@@]3(C)[C@@H](CC[C@]4(C)[C@@H]3CC=C3[C@@H]5C[C@@](C)(C(=O)OC)C[C@@H](OC(C)=O)[C@]5(C)CC[C@]34C)[C@@]2(C)CO)[C@H](O[C@@H]2OC[C@@H](O)[C@H](O)[C@H]2O[C@@H]2O[C@@H](C)[C@H](O)[C@@H](O)[C@H]2O)[C@@H](O)[C@@H]1O [WISTARIASAPONIN G]
- EBV-EA activation remaining (% of TPA control) [2]: 15.4%
- Activity [3]: 62.6%
- Activity [4]: 79.7%
- viability at 1000 molar ratio [5]: 0%
- viability at 500 molar ratio [6]: 10%
- viability at 100 molar ratio [7]: > 80%
- viability at 10 molar ratio [8]: > 80%
